# TAAR1 antagonist – antagonists of human TAAR1 | Q96RJ0 | CHO RD-HGA16 TAAR1, Fluo-8 calcium fluorescence, antagonist | inhibition, % at 3 µM | 1.5% of 360,000 active | AID 624466;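 active = inhibition above a per-plate cutoff, the mean inhibition of test compounds on that plate plus 3 SD, cut at about 49% in these data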
# Target sequence (Q96RJ0 whole entry, looked up): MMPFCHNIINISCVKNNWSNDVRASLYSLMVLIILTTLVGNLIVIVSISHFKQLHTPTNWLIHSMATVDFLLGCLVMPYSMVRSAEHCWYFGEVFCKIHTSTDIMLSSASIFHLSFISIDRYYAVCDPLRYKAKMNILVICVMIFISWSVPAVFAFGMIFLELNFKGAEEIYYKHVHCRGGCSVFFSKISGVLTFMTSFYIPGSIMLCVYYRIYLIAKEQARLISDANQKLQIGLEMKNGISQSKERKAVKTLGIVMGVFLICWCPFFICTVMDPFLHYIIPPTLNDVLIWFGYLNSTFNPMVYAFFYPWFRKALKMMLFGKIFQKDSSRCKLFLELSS
#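 System: CHO RD-HGA16 cells bearing hTAAR1. Reagent: EC80 β-phenethylamine stimulus. Schedule: seeding 17-24 h prior, 75-min 37 °C, 30-min RT dye loading. Signal: Fluo-8 intracellular calcium dye fluorescence, real-time kinetic reads. Read-out: % inhibition from peak post-agonist over basal fluorescence ratio. Benchmarks: vehicle wells and EC80 agonist wells. Replicates: n of 1.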
# TAAR1 agonist – agonists of human TAAR1; Q96RJ0; activation, % at 3 µM; AID 624467; 0.99% of 360,000 active; CHO RD-HGA16 TAAR1, Fluo-8 calcium fluorescence; vehicle wells 0%, saturating PEA agonist 100%;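 active = activation above the mean activation of all test compounds in the run plus 3 SD, cut at about 38% in these data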
#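 Signal – calcium-sensitive Fluo-8 signal, excitation 470-495, emission 515-575 nm · System – RD-HGA16 (CHO) cells co-expressing Gα16 and hTAAR1 · Incubation – 17-24 h seeding, 75 min 37 °C dye, 30 min RT · Compound dosing – 3 µM single concentration · Repeats – no replicates (n 1)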
# HTR2A ag – activates the mouse 5-HT2A serotonin receptor | P35363 | 0.66% of 360,000 active | CHO-K1 mHTR2A beta-arrestin complementation, luminescence; percent of 30 µM serotonin response | activation, % at 7.6 µM;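 active = activation above a run cutoff, the mean activation of all tested compounds plus 3 SD, cut at about 14% in these data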
# MC4R antag cAMP – blocks human MC4R cAMP signaling; MC4R-expressing cells, MTII-stimulated cAMP, LANCE TR-FRET; 0.48% of 360,000 active; inhibition, % at 6.5 µM; P32245; AID 540295;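 active = inhibition above its plate's cutoff, the mean of tested wells on that plate plus 3 SD, cut at about 29% in these data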
#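 material = U2OS cells stably expressing human melanocortin 4 receptor (MC4R) | also added = Melanotan II challenge | dosing = single nominal compound dose of 6.5 µM | detection = TR-FRET with Eu-cAMP and labeled anti-cAMP, 671 nm | replication = singlicate | timing = compound 30 min, challenge 1 h, detection 1 h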
# Beta2AR agonist – human beta-2 adrenergic receptor agonism by FAP | Am2.2-beta2AR cells, FAP receptor internalization, flow cytometry | response, % (test concentration not listed) | 0.43% of 340,000 active;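 active = response above a set limit, near 3 SD of response in nonfluorescent compounds, cut at about 42% in these data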
# Target sequence (P07550 whole entry, looked up): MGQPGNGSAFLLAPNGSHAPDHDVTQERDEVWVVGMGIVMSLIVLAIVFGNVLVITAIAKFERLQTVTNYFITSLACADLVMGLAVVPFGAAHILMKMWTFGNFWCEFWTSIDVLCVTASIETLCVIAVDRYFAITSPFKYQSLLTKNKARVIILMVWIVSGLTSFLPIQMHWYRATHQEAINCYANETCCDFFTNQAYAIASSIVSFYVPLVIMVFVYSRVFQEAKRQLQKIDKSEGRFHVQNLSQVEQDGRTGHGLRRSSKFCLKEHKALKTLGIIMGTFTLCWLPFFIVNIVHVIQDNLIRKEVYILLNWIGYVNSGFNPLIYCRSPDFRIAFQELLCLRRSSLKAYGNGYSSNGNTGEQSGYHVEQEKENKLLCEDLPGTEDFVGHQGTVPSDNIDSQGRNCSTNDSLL
# MC4R ag barr – agonists of human melanocortin 4 receptor (MC4R) beta-arrestin | AID 540308 | 0.98% of 360,000 active | activation, % at 8.9 µM | P32245 | U2OS MC4R beta-arrestin complementation, luminescence; percent of melanotan II response, DMSO zero;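 active = activation above a per-plate cutoff, the mean activation of sample wells on that plate plus 3 SD, cut at about 8% in these data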
# TAAR1 ag confirm – confirmation of human TAAR1 agonists. shares compounds with TAAR1 agonist. CHO RD-HGA16 TAAR1, Fluo-8 calcium fluorescence; scaled: DMSO 0%, maximal phenethylamine 100%. activation, % at 3 µM. 82% of 2,400 active. AID 651783;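 active = activation above a cutoff set at the run's mean compound activation plus 3 SD, cut at about 39% in these data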
# Ga16 nonsel ag – nonselective agonist in parental cells, TAAR1 agonist counter-screen; shares compounds with TAAR1 agonist; CHO-Ga16 parental, Fluo-8 calcium fluorescence; normalized to maximal ATP response, DMSO zero; activation, % at 3 µM; 50% of 2,400 active; AID 651787;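 active = activation above the run cutoff, the mean activation over all tested wells plus 3 SD, cut at about 12% in these data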
# TAAR1 desensitize – TAAR1 response desensitization, agonist counter-screen. AID 651951. CHO RD-HGA16 hTAAR1, Fluo-8 calcium, beta-PEA response inhibition. shares compounds with TAAR1 agonist. 46% of 2,400 active. inhibition, % at 3 µM;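 active = inhibition above the run cutoff, the mean inhibition of all test compounds plus 3 SD, cut at about 49% in these data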;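 also: beta-PEA stimulus applied at its EC80; loss of beta-PEA calcium signal after compound pretreatment read as receptor desensitization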
# Ga16 antag count – counter-screen for TAAR1 agonists: nonselective Ga16 antagonists; shares compounds with TAAR1 agonist; CHO-Ga16 ATP-induced calcium, Fluo-8 fluorescence; inhibition, % at 3 µM; 39% of 2,400 active; AID 651952;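 active = inhibition above the plate's mean compound inhibition plus 3 SD, computed per plate, cut at about 22% in these data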
# Hits are given with their value; – = inactive; · = not tested or not shown; ! = a repeat was not active. Hits are enriched below; roughly 4.3% of the tested compounds scored in any of these assays.
SMILES,TAAR1 antagonist,TAAR1 agonist,HTR2A ag,MC4R antag cAMP,Beta2AR agonist,MC4R ag barr,TAAR1 ag confirm,Ga16 nonsel ag,TAAR1 desensitize,Ga16 antag count
O=C(c1cccc(Oc2c(Cl)cccc2[N+](=O)[O-])c1)N1CCOCC1,–,–,–,–,–,–,·,·,·,·
Cc1ccc(S(=O)(=O)N2CCOC2CNC(=O)C(=O)NCCc2ccccc2)cc1 (configuration not stated),–,58,–,–,–,–,82,–,–,–
O=S(=O)(c1ccccc1Br)N(CC(O)COCc1ccccc1)C1CC1 (configuration not stated),–,–,–,–,–,–,·,·,·,·
NNc1nc(Nc2ccccc2)nc(N2CCCCC2)n1,–,45,–,–,–,–,66,–,–,–
CN(C)CCCN(C(=O)c1ccc(S(=O)(=O)N2CCc3ccccc3C2)cc1)c1nc2ccc(F)cc2s1,50,75,–,–,49,17,69,46,–,42
CCOc1ccc(NC(=O)CN(C)C(=O)c2cc(-c3cccs3)nn2-c2ccccc2)cc1OCC,–,–,–,–,–,–,·,·,·,·
O=C(NCCc1ccccc1)c1cc2ncc(Br)cn2n1,–,48,–,–,–,–,57,–,–,–
Cc1ccc2cccc(OC(=O)c3cccnc3Oc3ccccc3)c2n1,–,–,·,·,·,·,·,·,·,·
COc1ccc(OCC(=O)Nc2ccc(C(=O)Nc3ccccc3C(=O)O)cc2)cc1,–,–,–,–,–,–,·,·,·,·
O=C(Nc1ccc2c(c1)C(=O)N(c1ccccc1)C2=O)c1cccs1,–,57,–,–,–,–,46,25,–,–
O=C(CCCc1ccccc1)Nc1cccc2c1CCCC2,71,55,–,–,–,–,–,–,–,–
Cc1nn(C)c(C(=O)NNC(=S)NCc2ccco2)c1Br,–,80,–,–,–,–,–,–,–,–
CCOC(=O)N1CCN(C(=O)C[C@H]2C[C@@]3(C(=O)OC)C(=C[C@H](COCc4ccccc4)O[C@@H]3C)N(CCC3=CCCCC3)C2=O)CC1,–,–,·,·,·,·,·,·,·,·
C[C@@H]1CN([C@@H](C)CO)C(=O)CCCn2cc(nn2)CO[C@H]1CN(C)C(=O)Nc1ccc(F)cc1,–,–,·,·,·,·,·,·,·,·
CC1=CC2=NC(=O)/C(=C\c3cc(C)n(-c4ccc(F)cc4)c3C)C(=N)N2O1,87,43,–,–,–,–,–,–,50,38
Oc1ccc(C[C@@H]2CNCCN2CCC23CC4CC(CC(C4)C2)C3)cc1,–,48,–,–,–,–,62,31,–,42
COc1ccc(N2C[C@@]3(O)CC[C@@H](O)[C@@H](OC)[C@@H]3[C@@]2(C)[C@H](O)CC=C(C)C)cc1,–,–,·,·,·,·,·,·,·,·
O=C(NC(=S)Nn1cnc2c(cnn2-c2ccccc2)c1=O)c1ccc(Oc2ccccc2)cc1,–,–,–,–,–,–,·,·,·,·
COc1ccc(OC)c(S(=O)(=O)NCC2CCN(C(=O)C(=O)c3cc4ccccc4o3)CC2)c1,–,–,·,·,·,·,·,·,·,·
CCCc1[nH]n(-c2ccc([N+](=O)[O-])cc2)c(=O)c1C=NCCc1c[nH]c2ccccc12,–,–,–,–,–,–,·,·,·,·
Cc1csc2ncnc(N3CCN(C(=S)Nc4ccc(F)cc4F)CC3)c12,–,–,–,–,–,–,·,·,·,·
COCCN1Cc2cc(C(=O)OC)c3c(c2C1=O)c1ccccc1n3S(=O)(=O)c1ccc(OC)cc1,–,–,·,·,·,·,·,·,·,·
Oc1c(C=Nc2cccc3cccnc23)sc2ccccc12,94,130,·,·,·,·,39,69,58,69
C[C@@H]1CN(c2ccc(N3CCN(C(=O)OC(C)(C)C)C[C@@H]3C)cc2C#N)CCN1Cc1ccccc1,–,–,·,·,·,·,·,·,·,·
CC(=O)OC[C@H]1O[C@H](C#Cc2ccc(C(C)(C)C)cc2)C=C[C@H]1OC(=O)Nc1ccccc1,–,–,·,·,·,·,·,·,·,·
SMILES,TAAR1 antagonist,TAAR1 agonist,HTR2A ag,MC4R antag cAMP,Beta2AR agonist,MC4R ag barr,TAAR1 ag confirm,Ga16 nonsel ag,TAAR1 desensitize,Ga16 antag count
CCN=C1NC(c2ccc(F)cc2)C(C(=O)OC)=C(C)N1Cc1cccc(C(F)(F)F)c1 (configuration not stated),95,92,·,·,·,·,71,39,76,57
COc1cc(C(=O)NNC(=S)NC(=O)c2ccccc2C)cc(OC)c1OC,–,63,–,–,–,–,–,44,–,–
O=C(CN1CCOCC1)Nc1ncc(Cc2cccc(Cl)c2)s1,–,–,–,–,–,–,·,·,·,·
O=C(Cc1ccc(-c2ccccc2)cc1)NC1CCCC1,–,59,–,–,–,–,–,–,–,–
NC1=NC2(CCCCC2)N=C(Nc2ccc(Br)cc2)N1,–,44,–,–,–,–,69,–,–,–
CN(C)c1ccc(N=C/C=C2\N(C)c3ccccc3C2(C)C)cc1,–,47,–,–,–,–,74,14,–,–
Cc1ccccc1NC(=O)CN1C(=O)S/C(=C\c2ccc(-c3cc(C(=O)O)ccc3C)o2)C1=O,–,–,–,–,–,–,·,·,·,·
Cc1c(Cl)cccc1NC(=O)Cc1ccc([N+](=O)[O-])cc1,–,56,–,–,–,–,–,17,–,–
O=C(NC(=S)NNC(=O)c1cc2ccccc2cc1O)c1ccco1,–,75,–,–,–,–,44,37,–,25
CCCCN1C(=O)c2ccc(C(=O)Nc3cccc(C)c3C)cc2C1=O,–,–,–,–,–,–,·,·,·,·
Cc1cccc(C(=O)NC(=S)NNC(=O)Cc2ccccc2)c1,64,119,–,–,–,–,121,89,74,45
Cc1ccc(S(=O)(=O)NCC(=O)OCC(=O)NCc2ccco2)cc1,–,–,–,–,–,–,·,·,·,·
Cn1nc(-c2ccc(C(=O)Nc3ccc(F)cc3)cc2)c2ccccc2c1=O,·,·,–,–,–,–,·,·,·,·
CCCCCCCCCCCCCCC(O)C[N+](C)(CCO)CCO (configuration not stated),77,54,–,–,–,–,–,–,–,30
CN1CCN(c2ccc(NC(=O)c3cc4ccccc4o3)cc2)CC1,–,–,–,–,–,–,·,·,·,·
N#Cc1ccc(-c2ccc(F)cc2)nc1Oc1ccccc1,–,–,–,–,–,–,·,·,·,·
CCCCc1c(-c2ccccc2OC)ncn1Cc1c(Cl)cccc1Cl,–,–,·,·,·,·,·,·,·,·
COC(=O)CN1C(=O)[C@H]2[C@@H](/C=C/c3ccccc3)N3C(=O)CN(Cc4ccc(-c5ccccc5)cc4)C(=O)[C@@]3(C)[C@H]2C1=O,–,–,–,–,–,–,·,·,·,·

# Assay outcomes: PubChem BioAssay, several laboratories
